Reference: PMC3254186 (Frontiers in Pharmacology, 2011)

Experiments:
Assay type in all cases: cell-based
Kir1.1 (S44D) = target: T1, Kir1.1 (S44D) (Rattus norvegicus, UniProt P35560, S44D); experiment: Tl+ flux assay, tetracycline-inducible Kir1.1-S44D T-REx-HEK-293 cells; conditions: IC50 Kir1.1, Tl+ flux, mean ± SEM (n = 3)
T1 sequence (P35560 1-391 S44D): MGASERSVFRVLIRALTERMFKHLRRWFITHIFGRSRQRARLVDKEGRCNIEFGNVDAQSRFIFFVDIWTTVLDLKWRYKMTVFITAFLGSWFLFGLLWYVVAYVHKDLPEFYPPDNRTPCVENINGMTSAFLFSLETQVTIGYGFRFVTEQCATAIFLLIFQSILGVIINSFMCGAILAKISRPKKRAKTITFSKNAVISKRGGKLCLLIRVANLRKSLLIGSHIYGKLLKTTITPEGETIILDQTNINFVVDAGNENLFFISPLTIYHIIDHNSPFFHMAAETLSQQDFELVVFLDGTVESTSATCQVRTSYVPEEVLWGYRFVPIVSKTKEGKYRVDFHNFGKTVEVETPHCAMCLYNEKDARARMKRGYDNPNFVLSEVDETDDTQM
Procedure, shortened: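 Monoclonal C1 T-REx-HEK-293 Kir1.1-S44D cells were grown in DMEM with 10% FBS, penicillin/streptomycin, 5 μg/mL blasticidin S and 250 μg/mL hygromycin. Channel expression was induced overnight with tetracycline. Cells were loaded with FluoZin-2 and pre-treated with test compound from 1:3 serial dilutions. Extracellular Tl+ was then added and fluorescence imaged kinetically at 20–23°C. CRC, mean ± SEM, n = 3.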

Kir3.1/3.2 = target: T2, Kir3.1/3.2 (Homo sapiens, UniProt P48051+P48549); experiment: Two-electrode voltage clamp in Xenopus oocytes, Kir3.1/3.2
T2 sequence (P48549 1-501): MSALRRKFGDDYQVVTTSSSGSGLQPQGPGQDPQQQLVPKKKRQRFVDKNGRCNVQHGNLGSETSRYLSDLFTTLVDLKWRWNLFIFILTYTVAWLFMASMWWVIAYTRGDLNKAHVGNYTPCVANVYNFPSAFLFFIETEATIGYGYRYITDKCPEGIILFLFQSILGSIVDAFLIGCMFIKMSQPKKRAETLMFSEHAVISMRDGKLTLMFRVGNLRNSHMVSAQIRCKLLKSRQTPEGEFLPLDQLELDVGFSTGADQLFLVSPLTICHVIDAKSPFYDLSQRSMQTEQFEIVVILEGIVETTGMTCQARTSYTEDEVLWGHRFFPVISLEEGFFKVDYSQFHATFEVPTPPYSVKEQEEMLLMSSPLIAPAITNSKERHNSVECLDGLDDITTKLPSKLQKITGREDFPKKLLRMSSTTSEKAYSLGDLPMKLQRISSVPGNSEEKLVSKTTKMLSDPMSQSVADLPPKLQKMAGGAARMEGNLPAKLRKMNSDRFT
T2 sequence (P48051 1-423): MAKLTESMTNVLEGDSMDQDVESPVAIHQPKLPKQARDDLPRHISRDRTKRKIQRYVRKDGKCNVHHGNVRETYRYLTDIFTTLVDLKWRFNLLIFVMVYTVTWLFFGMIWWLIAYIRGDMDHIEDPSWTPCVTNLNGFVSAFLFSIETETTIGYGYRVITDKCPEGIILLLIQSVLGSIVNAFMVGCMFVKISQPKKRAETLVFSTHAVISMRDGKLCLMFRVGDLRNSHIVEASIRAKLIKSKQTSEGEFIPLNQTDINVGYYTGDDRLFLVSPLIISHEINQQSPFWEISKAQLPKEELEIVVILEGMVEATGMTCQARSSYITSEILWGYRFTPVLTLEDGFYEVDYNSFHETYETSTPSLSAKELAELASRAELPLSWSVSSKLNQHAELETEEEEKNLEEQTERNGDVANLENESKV
Procedure, shortened: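 Xenopus oocytes were injected with Kir3.1/3.2 or Kir3.1/3.4 cRNA and voltage-clamped with two electrodes at 20–23°C, with current at −80 mV followed over time. The bath was switched from K+-free to 90 mM K+ to activate the channel. Test compound in 90K was applied continuously at graded concentrations, then 2 mM Ba2+ was added. A final 0K switch measured leak. Time constant derived (n = 6 at 25 μM). Percent inhibition n = 4–6.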

Kir7.1 = target: T3, Kir7.1 (Homo sapiens, UniProt O60928); experiment: Two-electrode voltage clamp in Xenopus oocytes, Kir7.1
T3 sequence (O60928 1-360): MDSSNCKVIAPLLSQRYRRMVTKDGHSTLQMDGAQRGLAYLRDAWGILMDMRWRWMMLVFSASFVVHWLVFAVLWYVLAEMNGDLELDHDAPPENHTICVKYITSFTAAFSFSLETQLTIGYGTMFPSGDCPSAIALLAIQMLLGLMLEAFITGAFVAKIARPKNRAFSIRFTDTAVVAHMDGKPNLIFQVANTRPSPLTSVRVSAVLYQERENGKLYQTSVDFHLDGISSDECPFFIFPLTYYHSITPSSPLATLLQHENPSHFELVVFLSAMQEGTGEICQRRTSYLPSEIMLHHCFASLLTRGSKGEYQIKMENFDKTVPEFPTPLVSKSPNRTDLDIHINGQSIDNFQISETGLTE
Procedure, shortened: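 Stage V–VI Xenopus oocytes were defolliculated with 1 mg/mL collagenase and injected with 0.5–10 ng cRNA. They were kept at 16°C in modified L-15 for 24–72 h. Two-electrode voltage clamp at 20–23°C: held at −75 mV and stepped to −120 mV for 200 ms every 5 s, with current at −120 mV tracked over time. Test compound (50 μM) was perfused, then 2 mM Ba2+. Time constant of inhibition derived.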

IC50 (Kir1.1 (S44D)): 10.8 ± 3.8 µM
IC50 (Kir3.1/3.2): ~10 µM
time constant (τ) for inhibition of Kir3.1/3.2 currents (Kir3.1/3.2; TEVC oocytes, 25 μM, mean ± SEM, n = 6): 28 ± 4 s
inhibition at 10 µM (Kir3.1/3.2; read-out: inhibition of GIRK current (Kir3.1/3.2)): ~50%
time constant of Kir7.1 inhibition (Kir7.1; TEVC oocytes, 50 μM, n = 8): 38 ± 6 s
inhibition at 50 µM (Kir7.1; read-out: inhibition of Kir7.1): 66 ± 6%
SMILES: Cc1ccc(OCC(O)Cn2c(=N)n(Cc3ccccc3)c3ccccc32)cc1 (stereo not drawn) [Compound 1, 1-(3-benzyl-2-imino-2,3-dihydro-1H-benzo[d]imidazol-1-yl)-3-(p-tolyloxy)propan-2-ol]
